IC50 data for 15 compounds are collected here from ChEMBL document CHEMBL1138651, “Synthesis of small molecule CDC25 phosphatases inhibitors” (Bioorg Med Chem Lett, 2004).

A value given as a limit tells only on which side of the number the result lay.

The target in the first assay is T1, M-phase inducer phosphatase 3 (Homo sapiens, UniProt P30307).
T1 sequence (P30307 whole entry): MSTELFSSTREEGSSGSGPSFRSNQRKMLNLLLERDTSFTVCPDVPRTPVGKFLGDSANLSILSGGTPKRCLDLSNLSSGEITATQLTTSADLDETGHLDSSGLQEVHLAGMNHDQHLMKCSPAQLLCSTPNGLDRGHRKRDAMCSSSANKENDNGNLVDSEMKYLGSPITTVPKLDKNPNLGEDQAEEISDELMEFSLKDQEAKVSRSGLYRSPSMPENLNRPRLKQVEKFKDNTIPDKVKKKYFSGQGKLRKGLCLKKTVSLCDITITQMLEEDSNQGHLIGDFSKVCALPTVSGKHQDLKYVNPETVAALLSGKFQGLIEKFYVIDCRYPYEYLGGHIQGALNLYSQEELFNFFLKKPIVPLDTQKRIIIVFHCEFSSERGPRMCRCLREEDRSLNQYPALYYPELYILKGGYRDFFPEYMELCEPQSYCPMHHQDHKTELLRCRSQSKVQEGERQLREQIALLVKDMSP
In words: Inhibitory concentration for human cell division cycle 25 degree C phosphatase; […].
In general, IC50 refers to the point on the concentration scale where inhibition reaches its midpoint. Read a high IC50 as weaker potency in that assay. Regarding `CN(CCc1ccc([N+](=O)[O-])cc1)Cc1ccc(N(C)C)cc1`, the IC50 is over 80 µM.

Compound `COc1cccc(CN(C)CCc2ccc([N+](=O)[O-])cc2)c1OC` showed an IC50 of over 80 µM.

`CN(CCc1ccc([N+](=O)[O-])cc1)Cc1ccccc1O` registered an IC50 of over 80 µM.

Compound `COc1cccc(CN(C)CCc2ccc([N+](=O)[O-])cc2)c1O` had an IC50 of over 80 µM.

Consider `CN(CCc1ccc([N+](=O)[O-])cc1)Cc1ccccc1`, for which the IC50 was over 80 µM.

Turning to `CN(CCc1ccc([N+](=O)[O-])cc1)Cc1cccc(N(C)C)c1`, the IC50 was over 80 µM.

Compound `COc1cc(N(C)C)ccc1CN(C)CCc1ccc([N+](=O)[O-])cc1` showed an IC50 of over 80 µM.

For the compound `COc1cccc(CN(C)CCc2ccc([N+](=O)[O-])cc2)c1`, the IC50 was over 80 µM.

As to `COc1ccc(OC)c(CN(C)CCc2ccc([N+](=O)[O-])cc2)c1`, the IC50 was over 80 µM.

In turn, `CN(CCc1ccc([N+](=O)[O-])cc1)Cc1cc([N+](=O)[O-])ccc1O` yielded a half-maximal inhibitory concentration (IC50) of over 80 µM.

A further assay addresses T1, M-phase inducer phosphatase 3. The assay can be described thus: Inhibitory concentration for human cell division cycle 25 degree C phosphatase. A digest of the protocol: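 Recombinant human CDC25C expressed as an MBP fusion, assayed with 3-O-methylfluorescein phosphate (OMFP) as substrate. Dose-response used to derive IC50, with menadione as positive control. Values are the mean ± SEM of at least two independent experiments. Compounds with IC50 > 80 µM were scored not active.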
`CN(C)c1ccc(O)c(CNCCc2ccc([N+](=O)[O-])cc2)c1` came in with an IC50 of 3.9 µM.

The compound `COc1cc(N(C)C)cc(CNCCc2ccc([N+](=O)[O-])cc2)c1O` came in with an IC50 of 4 µM. The IC50 values of the last two compounds are within 1.5-fold of each other.

`CN(CCc1ccc([N+](=O)[O-])cc1)Cc1cc(N(C)C)ccc1O` gave an IC50 of 5.6 µM.

`COc1cc(CN(C)CCc2ccc([N+](=O)[O-])cc2)cc(N(C)C)c1O` returned a 50% inhibitory concentration (IC50) of 20.7 µM.

Take `CC1=CC(=O)c2ccccc2C1=O` [MENADIONE]: half-maximal inhibition (IC50) was put at 18.8 µM.
